Columns and labels:
[1] = molecular target: T1, Transient receptor potential cation channel subfamily V member 1 (Homo sapiens, UniProt Q8NER1); assay: Agonist activity at human TRPV1 receptor expressed in HEK293 cells assessed as increase in intracellular Ca2+ concentration by spectrofluorimetric analysis relative to ionomycin; assay type: cell-based
Method in brief: (§1)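 HEK293 cells stably transfected with human TRPV1 or rat TRPA1 cDNA (pcDNA3, G-418 selection) were loaded 1 h at room temperature with Fluo-4-AM, washed and suspended in Tyrode's buffer pH 7.4. [Ca²⁺]i was read by stirred-cuvette spectrofluorimetry before and after adding test compound at various concentrations. Signal from untransfected cells was subtracted. Efficacy was taken as percent of ionomycin (4 µM) for TRPV1 and percent of allyl isothiocyanate (100 µM) for TRPA1; EC50 was also derived.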

[2] = molecular target: T1, Transient receptor potential cation channel subfamily V member 1; assay: Agonist activity at human TRPV1 receptor expressed in HEK293 cells assessed as increase in intracellular Ca2+ concentration by spectrofluorimetric analysis; assay type: cell-based; method in brief: as §1
[3] = molecular target: Transient receptor potential cation channel subfamily A member 1 (Rattus norvegicus) (UniProt Q6RI86); assay: Agonist activity at rat TRPA1 receptor expressed in HEK293 cells assessed as increase in intracellular Ca2+ concentration by spectrofluorimetric analysis relative to allyl isothiocyanate; assay type: cell-based; method in brief: as §1
[4] = molecular target: T2, Transient receptor potential cation channel subfamily A member 1 (Rattus norvegicus, UniProt Q6RI86); assay: Agonist activity at rat TRPA1 receptor expressed in HEK293 cells assessed as increase in intracellular Ca2+ concentration by spectrofluorimetric analysis; assay type: cell-based; method in brief: as §1
[5] = molecular target: T3, Fatty-acid amide hydrolase 1 (Rattus norvegicus, UniProt P97612); assay: Inhibition of FAAH in rat brain membranes assessed as [14C]AEA hydrolysis to [14C]Ethanolamine after 30 mins by scintillation counting analysis; assay type: cell membranes
T3 sequence (P97612 whole entry): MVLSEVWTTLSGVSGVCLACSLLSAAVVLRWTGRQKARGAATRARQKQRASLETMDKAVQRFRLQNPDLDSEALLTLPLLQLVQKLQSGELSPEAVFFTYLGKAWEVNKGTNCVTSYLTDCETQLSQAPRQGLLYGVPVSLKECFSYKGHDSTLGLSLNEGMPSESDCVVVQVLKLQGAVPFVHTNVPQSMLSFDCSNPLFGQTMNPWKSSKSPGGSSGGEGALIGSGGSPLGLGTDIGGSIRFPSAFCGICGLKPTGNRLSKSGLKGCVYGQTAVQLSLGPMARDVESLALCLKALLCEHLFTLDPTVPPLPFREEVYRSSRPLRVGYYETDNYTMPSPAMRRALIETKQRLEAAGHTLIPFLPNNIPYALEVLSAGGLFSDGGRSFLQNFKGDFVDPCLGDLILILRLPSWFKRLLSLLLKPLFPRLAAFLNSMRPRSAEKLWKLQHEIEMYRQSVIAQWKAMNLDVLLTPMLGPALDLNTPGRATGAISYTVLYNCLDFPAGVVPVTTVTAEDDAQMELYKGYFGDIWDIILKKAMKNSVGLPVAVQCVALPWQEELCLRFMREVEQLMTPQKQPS
Method in brief: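 Rat brain membranes were incubated with [¹⁴C]AEA in 50 mM Tris-HCl pH 9 for 30 min at 37 °C. Released [¹⁴C]ethanolamine in the aqueous phase was counted by scintillation after CHCl₃/CH₃OH 2/1 extraction. IC50 was the concentration giving 50% inhibition.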

[6] = molecular target: T2, Transient receptor potential cation channel subfamily A member 1; assay: Antagonist activity at rat TRPA1 receptor expressed in HEK293 cells assessed as inhibition of allyl isothiocyanate-induced intracellular Ca2+ elevation incubated for 5 mins prior to allyl isothiocyanate-stimulation by spectrofluorimetric analysis; assay type: cell-based
Method in brief: (§2)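 Fluo-4-loaded HEK293 cells stably expressing human TRPV1 or rat TRPA1, in Tyrode's buffer pH 7.4, received test compound in the cuvette 5 min before agonist: capsaicin 0.1 µM for TRPV1, AITC 100 µM for TRPA1. The [Ca²⁺]i rise with agonist alone was set to 100%. IC50 came from a variable-slope sigmoidal fit. Untransfected-cell signal was subtracted.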

[7] = molecular target: T1, Transient receptor potential cation channel subfamily V member 1; assay: Antagonist activity at human TRPV1 receptor expressed in HEK293 cells assessed as inhibition of capsaicin-induced intracellular Ca2+ elevation incubated for 5 mins prior to capsaicin-stimulation by spectrofluorimetric analysis; assay type: cell-based; method in brief: as §2
[8] = molecular target: T4, Monoglyceride lipase (Homo sapiens, UniProt Q99685); assay: Inhibition of MAGL (unknown origin) expressed in African green monkey COS7 cell cytosolic fraction assessed as [3H]2-AG hydrolysis to [3H]arachidonic acid after 20 mins by beta counting analysis; parameters: species or system COS-7
T4 sequence (Q99685 whole entry): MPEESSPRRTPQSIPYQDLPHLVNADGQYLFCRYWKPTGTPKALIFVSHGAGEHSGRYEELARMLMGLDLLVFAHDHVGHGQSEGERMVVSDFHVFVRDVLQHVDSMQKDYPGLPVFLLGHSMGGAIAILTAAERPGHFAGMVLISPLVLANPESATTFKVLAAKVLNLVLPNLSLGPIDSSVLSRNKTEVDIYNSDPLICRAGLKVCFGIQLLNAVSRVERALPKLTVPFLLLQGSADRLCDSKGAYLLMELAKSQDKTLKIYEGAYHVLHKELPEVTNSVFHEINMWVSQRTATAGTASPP

Transient receptor potential cation channel subfamily A member 1 (Rattus norvegicus), sequence (Q6RI86 whole entry): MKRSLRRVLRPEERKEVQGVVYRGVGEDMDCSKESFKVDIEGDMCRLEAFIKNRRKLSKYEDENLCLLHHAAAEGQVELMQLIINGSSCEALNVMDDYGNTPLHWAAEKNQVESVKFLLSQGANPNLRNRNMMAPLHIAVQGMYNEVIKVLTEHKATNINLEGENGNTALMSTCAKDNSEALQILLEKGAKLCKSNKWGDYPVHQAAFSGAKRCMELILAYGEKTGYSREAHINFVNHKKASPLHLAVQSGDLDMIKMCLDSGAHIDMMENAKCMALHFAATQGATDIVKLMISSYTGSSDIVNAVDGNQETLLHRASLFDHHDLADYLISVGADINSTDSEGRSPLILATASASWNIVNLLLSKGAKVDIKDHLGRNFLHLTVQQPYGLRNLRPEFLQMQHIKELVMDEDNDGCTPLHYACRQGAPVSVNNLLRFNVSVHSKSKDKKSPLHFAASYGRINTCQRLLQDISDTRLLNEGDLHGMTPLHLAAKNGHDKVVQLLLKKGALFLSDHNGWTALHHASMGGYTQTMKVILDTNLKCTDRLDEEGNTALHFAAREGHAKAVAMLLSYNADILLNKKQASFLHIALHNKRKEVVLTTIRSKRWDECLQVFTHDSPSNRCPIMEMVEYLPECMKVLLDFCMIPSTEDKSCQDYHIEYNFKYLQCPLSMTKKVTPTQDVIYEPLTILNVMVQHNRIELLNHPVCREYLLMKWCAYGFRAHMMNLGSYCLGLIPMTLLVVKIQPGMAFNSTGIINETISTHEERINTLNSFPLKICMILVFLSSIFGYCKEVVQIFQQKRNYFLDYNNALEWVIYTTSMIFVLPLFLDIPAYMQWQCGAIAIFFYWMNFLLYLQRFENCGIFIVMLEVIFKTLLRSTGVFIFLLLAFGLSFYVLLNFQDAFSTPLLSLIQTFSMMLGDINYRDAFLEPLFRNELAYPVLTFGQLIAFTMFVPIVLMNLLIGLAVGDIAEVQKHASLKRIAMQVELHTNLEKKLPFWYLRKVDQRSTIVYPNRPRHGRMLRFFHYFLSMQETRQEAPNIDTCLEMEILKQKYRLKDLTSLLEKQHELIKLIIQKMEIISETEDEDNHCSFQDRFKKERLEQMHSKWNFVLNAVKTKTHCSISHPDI
T2 sequence (Q6RI86 whole entry): as above
T1 sequence (Q8NER1 whole entry): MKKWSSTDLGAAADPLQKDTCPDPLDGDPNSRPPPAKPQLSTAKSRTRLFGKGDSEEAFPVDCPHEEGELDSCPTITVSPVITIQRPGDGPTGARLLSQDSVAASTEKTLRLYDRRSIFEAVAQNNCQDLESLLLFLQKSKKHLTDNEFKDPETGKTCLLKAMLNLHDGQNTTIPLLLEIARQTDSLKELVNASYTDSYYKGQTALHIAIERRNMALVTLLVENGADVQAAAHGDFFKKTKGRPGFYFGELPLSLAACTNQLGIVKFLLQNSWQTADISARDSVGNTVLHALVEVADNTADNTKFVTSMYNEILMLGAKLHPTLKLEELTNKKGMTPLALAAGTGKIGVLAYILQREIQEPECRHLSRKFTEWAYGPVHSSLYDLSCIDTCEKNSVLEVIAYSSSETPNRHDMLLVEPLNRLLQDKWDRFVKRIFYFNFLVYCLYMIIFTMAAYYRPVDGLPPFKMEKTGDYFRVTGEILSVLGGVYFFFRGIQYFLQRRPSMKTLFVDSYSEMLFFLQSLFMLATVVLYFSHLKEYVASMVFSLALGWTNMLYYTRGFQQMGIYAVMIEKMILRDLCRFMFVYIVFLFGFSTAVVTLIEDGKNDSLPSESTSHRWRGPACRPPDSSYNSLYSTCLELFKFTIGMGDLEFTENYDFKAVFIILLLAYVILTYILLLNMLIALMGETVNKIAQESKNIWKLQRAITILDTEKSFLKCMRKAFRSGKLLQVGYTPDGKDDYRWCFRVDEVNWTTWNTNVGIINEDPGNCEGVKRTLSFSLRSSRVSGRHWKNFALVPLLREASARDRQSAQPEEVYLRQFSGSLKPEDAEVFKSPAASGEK

Compound | Efficacy [1] | EC50 [2] | Efficacy [3] | EC50 [4] | IC50 [5] | IC50 [6] | IC50 [7] | IC50 [8]
O=C(N1CCCCC1)n1nnc(Cc2ccc(-c3ccccc3)cc2)n1 | 66.7% | 1.8 µM | 130% | 3.7 µM | 0.0681 µM | 21.5 µM | 7.4 µM | 
CN(Cc1ccc2ccccc2c1)C(=O)n1nnnc1Cc1ccc(-c2ccccc2)cc1 | 34.1% | 2.5 µM | 53.9% | 13.5 µM | 0.0867 µM | 15 µM | 7.6 µM | > 1 µM
CN(C(=O)n1nnnc1Cc1ccc(-c2ccccc2)cc1)C1CCCCC1 | 45.6% | 13.4 µM | 84.7% | 4.9 µM | 0.725 µM | 14.9 µM | 18.3 µM | > 1 µM
Cc1ccccc1-c1ccc(Cc2nnn(C(=O)N(C)C)n2)cc1 | < 10% |  | 202% | 15.9 µM | 0.0517 µM | 18.9 µM | > 100 µM | 
CN(C)C(=O)n1nnnc1Cc1ccc(-c2cccc(O)c2)cc1 | 20% | 25 µM | 35.7% | 26.8 µM | 0.003 µM | > 100 µM | 67.4 µM | 
Cc1ccccc1-c1ccc(Cc2nnnn2C(=O)N(C)C)cc1 | < 10% |  | 349% | 48.7 µM | 0.0355 µM | 45.2 µM | > 100 µM | > 1 µM
CN(C)C(=O)n1nnc(Cc2ccc(-c3cccc(CO)c3)cc2)n1 | < 10% |  | < 10% |  | 0.0107 µM | > 100 µM | > 100 µM | 
Cc1cccc(-c2ccc(Cc3nnn(C(=O)N(C)C)n3)cc2)c1 | < 10% |  | 187% | 15 µM | 0.0485 µM | 17.8 µM | 78.9 µM | 
CC(=O)c1cccc(-c2ccc(Cc3nnnn3C(=O)N(C)C)cc2)c1 | < 10% |  | < 10% |  | 0.0147 µM | > 100 µM | > 100 µM | > 1 µM
CN(C)C(=O)n1nnnc1Cc1ccc(-c2ccccc2)cc1 | < 10% |  | 101% | 26.9 µM |  | 49.4 µM | > 100 µM | 
CC(=O)c1cccc(-c2ccc(Cc3nnn(C(=O)N(C)C)n3)cc2)c1 | < 10% |  | < 10% |  | 0.0342 µM | 97.2 µM | > 100 µM | 
CN(C)C(=O)n1nnnc1Cc1ccc(-c2cccc(CO)c2)cc1 | < 10% |  | < 10% |  | 0.0106 µM | > 100 µM | > 100 µM | 
Cc1ccc(-c2ccc(Cc3nnnn3C(=O)N(C)C)cc2)cc1 | 28% | 22.5 µM | 388% | 19.7 µM | 0.0071 µM | 15.9 µM | > 100 µM | > 1 µM
CN(Cc1ccc2ccccc2c1)C(=O)n1nnc(Cc2ccc(-c3ccccc3)cc2)n1 | 36.1% | 11.9 µM | < 10% |  | 0.0169 µM | 24.3 µM | 4.5 µM | 
CN(C)C(=O)n1nnc(Cc2ccc(-c3ccc(O)cc3)cc2)n1 | < 10% |  | 109% | 14.6 µM | 0.0054 µM | 30.2 µM | > 100 µM | 
CN(C)C(=O)n1nnc(Cc2ccc(-c3cccc(C(N)=O)c3)cc2)n1 | < 10% |  | < 10% |  | 0.0071 µM | 83.1 µM | 91.8 µM | 
CN(CCCCc1ccccc1)C(=O)n1nnnc1Cc1ccc(-c2ccccc2)cc1 | 45.7% | 1.5 µM | 89.9% | 20.1 µM | 0.0213 µM | 83.7 µM | 7.1 µM | > 1 µM
CN(CCCCc1ccccc1)C(=O)n1nnc(Cc2ccc(-c3ccccc3)cc2)n1 | 15.9% | 1.7 µM | < 10% |  | 0.0116 µM | 92.1 µM | 47.6 µM | 
O=C(N1CCCCC1)n1nnnc1Cc1ccc(-c2ccccc2)cc1 | 67.4% | 5.9 µM | 106% | 6.5 µM | 0.0382 µM | 12.5 µM | 22.6 µM | > 1 µM
COC(=O)c1cccc(-c2ccc(Cc3nnnn3C(=O)N(C)C)cc2)c1 | < 10% |  | < 10% |  | 0.0121 µM | 99.8 µM | > 100 µM | > 1 µM
CN(C)C(=O)n1nnnc1Cc1ccc(-c2ccccc2O)cc1 | < 10% |  | 228% | 59.7 µM | 0.0156 µM | > 100 µM | > 100 µM | > 1 µM
CN(C)C(=O)n1nnnc1Cc1ccc(-c2ccc(O)cc2)cc1 | < 10% |  | 40.5% | 21.7 µM | 0.0167 µM | > 100 µM | > 100 µM | > 1 µM
CN(C)C(=O)n1nnc(Cc2ccc(-c3ccc(CO)cc3)cc2)n1 | < 10% |  | 67.3% | 24.4 µM | 0.0075 µM | 70.6 µM | > 100 µM | 
COC(=O)c1cccc(-c2ccc(Cc3nnn(C(=O)N(C)C)n3)cc2)c1 | < 10% |  | < 10% |  | 0.0123 µM | 91.2 µM | > 100 µM | 
CN(C)C(=O)n1nnnc1Cc1ccc(-c2ccc(CO)cc2)cc1 | < 10% |  | 58.7% | 24.2 µM | 0.0374 µM | 52.6 µM | > 100 µM | > 1 µM
Cc1ccc(-c2ccc(Cc3nnn(C(=O)N(C)C)n3)cc2)cc1 | 33.3% | 4.8 µM | 275% | 10.3 µM | 0.0462 µM | 10.5 µM | 20.6 µM | 
CN(C)C(=O)n1nnc(Cc2ccc(-c3ccccc3)cc2)n1 | 14.5% | 5 µM | 186% | 20.1 µM |  | 11.2 µM | 31.3 µM | 
CN(C)C(=O)n1nnnc1Cc1ccc(-c2cccc(C(N)=O)c2)cc1 | 21.3% | 32.3 µM | 30.7% | 50.1 µM | 0.011 µM | > 100 µM | > 100 µM | > 1 µM
CN(C)C(=O)n1nnc(Cc2ccc(-c3ccccc3O)cc2)n1 | < 10% |  | 445% | 53.3 µM | 0.0402 µM | 28 µM | > 100 µM | 
